Reference: ChEMBL document CHEMBL1145326, “Antimycobacterial agents. Novel diarylpyrrole derivatives of BM212 endowed with high activity toward Mycobacterium tuberculosis and low cytotoxicity” (2006)
In brackets after ≈: the same amount, converted by molar mass.

Legend:
Vero [1] = assay: Protection index, cytotoxicity against Vero cell line/antibacterial activity against Mycobacterium tuberculosis 103471; assay type: functional
How it was run: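 Protection index is the ratio of Vero-cell MNTD₅₀ (cell counts after 5-day exposure) to the MIC against M. tuberculosis CIP 103471. The MIC came from 2-fold tube dilution, inoculum 10⁵–10⁶ CFU/mL, 37 °C.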

[2] = tested on: Mycobacterium tuberculosis; assay: Antibacterial activity against Mycobacterium tuberculosis 103471; assay type: functional
How it was run: (§1)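 MIC by serial 2-fold tube dilution. Compound DMSO stocks were filter-sterilised (0.2 µm) and diluted in water. Tubes were inoculated with 10⁵–10⁶ CFU/mL of each mycobacterium and incubated at 37 °C for 3–21 days. Each run included a drug-free control tube. Values are in µg/mL.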

Vero [3] = assay: Cytotoxicity against Vero cell line; assay type: functional, Chlorocebus sabaeus
How it was run: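 Vero cells were cultured for 24 h, then the medium was replaced with medium holding decreasing compound concentrations. After 5 days the cells were trypsinised and counted in a Neubauer chamber, in triplicate. MNTD₅₀ (µg/mL) is the concentration that decreased cell multiplication by less than 50% of control.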

Mycobacterium avium = assay: Antibacterial activity against Mycobacterium avium; assay type: functional; how it was run: as §1
Mycobacterium marinum = assay: Antibacterial activity against Mycobacterium marinum; assay type: functional; how it was run: as §1
[4] = tested on: Mycolicibacterium smegmatis; assay: Antibacterial activity against Mycobacterium smegmatis; assay type: functional; how it was run: as §1
[5] = tested on: Mycobacterium tuberculosis; assay: Antibacterial activity against intramacrophagic Mycobacterium tuberculosis; assay type: functional

SMILES	PI (Vero [1])	MIC [2] [µg/mL]	Maximal non-toxic dose 50 (Vero [3]) [µg/mL]	MIC (Mycobacterium avium) [µg/mL]	MIC (Mycobacterium marinum) [µg/mL]	MIC [4] [µg/mL]	MCC [5] [µg/mL]
Cc1c(CN2CCN(C)CC2)cc(-c2ccc(F)cc2F)n1-c1ccc(F)cc1	2	4 (≈ 10 µM)	8	16 (≈ 40.1 µM)	> 16	> 16	
Cc1c(CN2CCSCC2)cc(-c2ccc(F)cc2F)n1-c1ccc(F)cc1	32	0.5 (≈ 1.24 µM)	16	16 (≈ 39.8 µM)	16 (≈ 39.8 µM)	> 16	
Cc1c(CN2CCN(C)CC2)cc(-c2ccccc2F)n1-c1ccc(F)cc1		> 16	4	> 16	> 16	> 16	
CN[C@@H]1[C@H](O[C@H]2[C@H](O[C@H]3[C@H](O)[C@@H](O)[C@H](N=C(N)N)[C@@H](O)[C@@H]3N=C(N)N)O[C@@H](C)[C@]2(O)C=O)O[C@@H](CO)[C@H](O)[C@H]1O (stereo in doubt) [STREPTOMYCIN]	>128	0.5 (≈ 0.86 µM)	>64	8 (≈ 13.8 µM)	32 (≈ 55 µM)	8 (≈ 13.8 µM)	
Cc1ccccc1-c1cc(CN2CCSCC2)c(C)n1-c1ccc(F)cc1	2	4 (≈ 10.5 µM)	8	8 (≈ 21 µM)	> 16	> 16	
NNC(=O)c1ccncc1 [ISONIAZID]	128	0.25 (≈ 1.82 µM)	32	32 (≈ 233 µM)	16 (≈ 117 µM)	64 (≈ 467 µM)	
Cc1ccc(-c2cc(CN3CCSCC3)c(C)n2-c2ccc(F)cc2)cc1	160	0.4 (≈ 1.05 µM)	64	8 (≈ 21 µM)	8 (≈ 21 µM)	16 (≈ 42 µM)	3
Cc1c(CN2CCSCC2)cc(-c2ccc(F)cc2)n1-c1ccc(F)cc1F	8	2 (≈ 4.97 µM)	16	16 (≈ 39.8 µM)	16 (≈ 39.8 µM)	> 16	
Cc1ccc(-c2cc(CN3CCN(C)CC3)c(C)n2-c2ccc(F)cc2)cc1	2	4 (≈ 10.6 µM)	8	4 (≈ 10.6 µM)	> 16	8 (≈ 21.2 µM)	
Cc1c(CN2CCSCC2)cc(-c2ccccc2F)n1-c1ccc(F)cc1	32	0.5 (≈ 1.3 µM)	16	16 (≈ 41.6 µM)	> 16	> 16	
Cc1c(CN2CCN(C)CC2)cc(-c2ccc(Cl)cc2)n1-c1ccc(Cl)cc1	5.6	0.7 (≈ 1.69 µM)	4	0.4 (≈ 0.965 µM)	100 (≈ 241 µM)	25 (≈ 60.3 µM)	
Cc1c(CN2CCN(C)CC2)cc(-c2ccc(Cl)cc2Cl)n1-c1ccc(F)cc1	2	8 (≈ 18.5 µM)	16	2 (≈ 4.63 µM)	> 16	> 16	
Cc1c(CN2CCSCC2)cc(-c2ccc(F)cc2)n1-c1ccc(Cl)cc1Cl	4	1 (≈ 2.3 µM)	4	2 (≈ 4.59 µM)	8 (≈ 18.4 µM)	16 (≈ 36.7 µM)	
Cc1c(CN2CCSCC2)cc(-c2ccc(F)cc2)n1-c1ccccc1Cl	4	2 (≈ 4.99 µM)	8	> 16	> 16	> 16	
Cc1c(CN2CCSCC2)cc(-c2ccc(Cl)cc2Cl)n1-c1ccc(F)cc1	32	2 (≈ 4.59 µM)	64	4 (≈ 9.19 µM)	> 16	> 16	
Cc1ccccc1-c1cc(CN2CCN(C)CC2)c(C)n1-c1ccc(F)cc1		> 16	2	> 16	> 16	> 16	

SMILES	PI (Vero [1])	MIC [2] [µg/mL]	Maximal non-toxic dose 50 (Vero [3]) [µg/mL]	MIC (Mycobacterium avium) [µg/mL]	MIC (Mycobacterium marinum) [µg/mL]	MIC [4] [µg/mL]	MCC [5] [µg/mL]
CO[C@H]1/C=C/O[C@@]2(C)Oc3c(C)c(O)c4c(O)c(c(/C=N/N5CCN(C)CC5)c(O)c4c3C2=O)NC(=O)/C(C)=C\C=C\[C@H](C)[C@H](O)[C@@H](C)[C@@H](O)[C@@H](C)[C@H](OC(C)=O)[C@@H]1C [RIFAMPIN]	213	0.3 (≈ 0.365 µM)	64	0.3 (≈ 0.365 µM)	0.6 (≈ 0.729 µM)	32 (≈ 38.9 µM)	3
Cc1ccccc1-n1c(-c2ccc(F)cc2)cc(CN2CCN(C)CC2)c1C		> 16	2	> 16	> 16	> 16	
Cc1c(CN2CCN(C)CC2)cc(-c2ccc(F)cc2)n1-c1ccc(F)cc1F	1	16 (≈ 40.1 µM)	16	16 (≈ 40.1 µM)	16 (≈ 40.1 µM)	> 16	
Cc1c(CN2CCN(C)CC2)cc(-c2ccc(F)cc2)n1-c1ccccc1F	1	8 (≈ 21 µM)	8	16 (≈ 41.9 µM)	> 16	0.3 (≈ 0.786 µM)	
Cc1ccc(-n2c(-c3ccc(F)cc3)cc(CN3CCN(C)CC3)c2C)cc1	0.5	16 (≈ 42.4 µM)	8	16 (≈ 42.4 µM)	8 (≈ 21.2 µM)	> 16	
Cc1ccccc1-n1c(-c2ccc(F)cc2)cc(CN2CCSCC2)c1C	2	8 (≈ 21 µM)	16	16 (≈ 42 µM)	> 16	> 16	
Cc1cccc(-n2c(-c3ccc(F)cc3)cc(CN3CCSCC3)c2C)c1	2	4 (≈ 10.5 µM)	8	16 (≈ 42 µM)	> 16	> 16	
Cc1cccc(-c2cc(CN3CCN(C)CC3)c(C)n2-c2ccc(F)cc2)c1	0.5	16 (≈ 42.4 µM)	8	16 (≈ 42.4 µM)	> 16	> 16	
Cc1cccc(-c2cc(CN3CCSCC3)c(C)n2-c2ccc(F)cc2)c1	2	2 (≈ 5.26 µM)	4	8 (≈ 21 µM)	> 16	> 16	
Cc1c(CN2CCN(C)CC2)cc(-c2ccc(F)cc2)n1-c1ccccc1Cl	2	4 (≈ 10.1 µM)	8	> 16	> 16	> 16	
Cc1cccc(-n2c(-c3ccc(F)cc3)cc(CN3CCN(C)CC3)c2C)c1	1	16 (≈ 42.4 µM)	16	> 16	> 16	> 16	
Cc1c(CN2CCN(C)CC2)cc(-c2ccccc2Cl)n1-c1ccc(F)cc1	0.25	8 (≈ 20.1 µM)	2	16 (≈ 40.2 µM)	> 16	> 16	
Cc1c(CN2CCSCC2)cc(-c2ccc(F)cc2)n1-c1ccccc1F	16	0.5 (≈ 1.3 µM)	8	8 (≈ 20.8 µM)	> 16	8 (≈ 20.8 µM)	3
Cc1c(CN2CCN(C)CC2)cc(-c2ccc(F)cc2)n1-c1ccc(Cl)cc1Cl	0.5	4 (≈ 9.25 µM)	2	4 (≈ 9.25 µM)	8 (≈ 18.5 µM)	> 16	
Cc1ccc(-n2c(-c3ccc(F)cc3)cc(CN3CCSCC3)c2C)cc1	32	1 (≈ 2.63 µM)	32	8 (≈ 21 µM)	8 (≈ 21 µM)	16 (≈ 42 µM)	
Cc1c(CN2CCSCC2)cc(-c2ccccc2Cl)n1-c1ccc(F)cc1	1	4 (≈ 9.98 µM)	4	16 (≈ 39.9 µM)	> 16	> 16	
